Columns and labels:
[1] = Half-life was measured in 0.5 M KCl at 10 mM concentration; type: ADME; settings: 0.5 M KCl solution
Summary of the method: (§1)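 Chemical stability was measured with 0.5 mmol ester in 50 mL 0.5 M KCl plus 0.5 mL pH 7.00 phosphate buffer (10 mM), at pH 7.35 and 37 °C. pH-stat titration with 0.5 N NaOH recorded base consumption against time for the 2 acid equivalents released. Pseudo-first-order half-life, mean of at least two runs.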

[2] = Half-life was measured in 10% human serum at 1 mM concentration; type: ADME
Summary of the method: (§2)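 Medium was 45 mL 0.5 M KCl, 0.5 mL phosphate buffer and 5.0 mL human serum (protein 69–78 mg/mL, BSA standard), N2-purged 2 h with pH held at 7.2–7.6 using 0.1 N HCl. Ester (0.05 or 0.5 mmol) was added; a pH-stat held 7.35 with 0.1 or 0.5 N NaOH at 37 °C. Half-life was calculated from base consumed.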

[3] = Half-life was measured in 10% human serum at 10 mM concentration; type: ADME; summary of the method: as §2
Mus musculus [4] = species: Mus musculus; assay: Compound was tested for anticonvulsant activity by measuring its effect on convulsions induced by bicuculline in mice.; type: functional
Summary of the method: (§3)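 Mice, at least five per group at each time point, received the ester ip; convulsions were induced 0.5, 1, 2, 3, 4, 5, 6, 17 and 24 h later. Value is the minimum effective anticonvulsant dose (mg/kg), with the time between dosing and onset of activity.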

Mus musculus [5] = species: Mus musculus; assay: Compound was tested for anticonvulsant activity by measuring its effect on convulsions induced by electroshock in mice.; type: functional; summary of the method: as §3
Mus musculus [6] = species: Mus musculus; assay: Compound was tested for anticonvulsant activity by measuring its effect on convulsions induced by isoniazide in mice.; type: functional; summary of the method: as §3
[7] = Half-life was measured in 10% human serum at 10 mM of ester; type: ADME; summary of the method: as §2
[8] = Half-life was measured in 0.5 M KCl at 10 mM dose.; type: ADME; settings: 0.5 M KCl solution; summary of the method: as §1
[9] = Half-life was measured in 10% human serum at 10 mM dose.; type: ADME; summary of the method: as §2
[10] = Half-life was measured in 10% human serum at 1 mM dose.; type: ADME; summary of the method: as §2

Row | SMILES | half-life at 10000 µM [1] [h] | half-life at 1000 µM [2] [h] | half-life at 10000 µM [3] [h] | half-life at 10000 µM [7] [h] | half-life at 10000 µM [8] [h] | half-life at 10000 µM [9] [h] | half-life at 1000 µM [10] [h] | Anticonvulsant dose (Mus musculus [4]) [mg/kg] | Anticonvulsant dose (Mus musculus [5]) [mg/kg] | Anticonvulsant dose (Mus musculus [6]) [mg/kg]
1 | O=C(O)/C=C/C(=O)O.O=C(OCOC(=O)c1ccccc1)C1=CCNCC1 | 9.3 | 0.07 | 0.4 |  |  |  |  | >80 | >80 | >160
2 | Cl.O=C(O)C1=CCNCC1 [ISOGUVACINE HYDROCHLORIDE] |  |  |  |  |  |  |  | >80 | >80 | >160
3 | Br.CCOC(=O)COC(=O)C1=CCNCC1 |  |  |  | 300 |  |  |  |  |  | 
4 | O=C(O)/C=C/C(=O)O.O=C(OCOC(=O)C1CCCCC1)C1=CCNCC1 | 10 | 0.03 | 0.14 |  |  |  |  |  |  | 
5 | CC(C)(C)C(=O)OCOC(=O)C1=CCNCC1.O=C(O)/C=C/C(=O)O | 17.1 | 4.6 | 14.9 |  |  |  |  | 20 | 10 | >160
6 | CCCCCC(=O)OCOC(=O)C1=CCNCC1.O=C(O)/C=C/C(=O)O | 13 | 0.06 | 0.32 |  |  |  |  |  |  | 
7 | COC(=O)C1=CCNCC1.Cl |  |  |  | 430 |  |  |  |  |  | 
8 | Br.CCCCOC(=O)C1=CCNCC1 |  |  |  | 600 |  |  |  | 40 | 40 | >160

The next lines start with results.

Row | half-life at 10000 µM [1] [h] | half-life at 1000 µM [2] [h] | half-life at 10000 µM [3] [h] | half-life at 10000 µM [7] [h] | half-life at 10000 µM [8] [h] | half-life at 10000 µM [9] [h] | half-life at 1000 µM [10] [h] | SMILES | Anticonvulsant dose (Mus musculus [4]) [mg/kg] | Anticonvulsant dose (Mus musculus [5]) [mg/kg] | Anticonvulsant dose (Mus musculus [6]) [mg/kg]
9 | 11.7 | 0.06 | 0.25 |  |  |  |  | CCCC(=O)OCOC(=O)C1=CCNCC1.O=C(O)/C=C/C(=O)O |  |  | 
10 | 10.8 | 0.13 | 0.73 |  |  |  |  | CC(C)C(=O)OCOC(=O)C1=CCNCC1.O=C(O)/C=C/C(=O)O |  |  | 
11 | 15.7 | 2.3 | 7.9 |  |  |  |  | CCC(CC)C(=O)OCOC(=O)C1=CCNCC1.O=C(O)/C=C/C(=O)O |  |  | 
12 | 12 | 0.03 | 0.28 |  |  |  |  | CCCCC(=O)OCOC(=O)C1=CCNCC1.O=C(O)/C=C/C(=O)O |  |  | 
13 | 10.9 | 0.6 | 1.2 |  |  |  |  | CC(=O)OCOC(=O)C1=CCNCC1.O=C(O)/C=C/C(=O)O | >80 | 5 | 40
14 |  |  |  |  | 11.1 | 0.54 | 0.17 | CCC(=O)OCOC(=O)C1=CCNCC1.O=C(O)/C=C/C(=O)O | >80 | >80 | 40
15 | 13.3 | 0.72 | 3.5 |  |  |  |  | CC(C)CC(=O)OCOC(=O)C1=CCNCC1.O=C(O)/C=C/C(=O)O |  |  | 
